What was measured:
Rattus norvegicus [1] = experiment: Percent increase in liver weight in rats when administered perorally; format: functional
Rattus norvegicus [2] = experiment: Percent change in total cholesterol concentration in serum from hypercholesterolemic rats at dose 50 mg/kg (po); format: functional
Rattus norvegicus [3] = experiment: Percent change in high density lipoproteins cholesterol concentration in serum from hypercholesterolemic rats at dose 50 mg/kg (po); format: functional
Summary of the method: (§1)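 Rats were fed 1.5% cholesterol/0.5% cholic acid diet for 7 days, with compounds given by gavage over the last 4 days as a 0.5% Methocel suspension (0.5 mL/100 g). Rats were fasted overnight, killed on day 8 and bled under light CO₂ anesthesia. HDL was isolated by heparin-MnCl₂ precipitation (8000 rpm, 15 min, 4 °C). Total and HDL cholesterol were measured enzymatically-colorimetrically; % change vs control.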

Rattus norvegicus [4] = experiment: Percent change in total cholesterol concentration in serum from hypercholesterolemic rats at dose 37 mg/kg (po); format: functional
Rattus norvegicus [5] = experiment: Percent change in high density lipoproteins cholesterol concentration in serum from hypercholesterolemic rats at dose 37 mg/kg (po); format: functional; summary of the method: as §1
Rattus norvegicus [6] = species: Rattus norvegicus; experiment: Compound was tested in vitro for inhibition of Cholesterol biosynthesis in rat liver slices, % inhibition of [14C]acetate incorporation in neutral lipids at 2 e10-4 concentration; format: functional
Summary of the method: (§2)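 Liver slices (250 mg) from fed male rats were incubated in Krebs-Ringer bicarbonate, pH 7.4, with 4 mM [2-¹⁴C]acetate under 95% O₂-5% CO₂. Compounds were tested at a final 2 × 10⁻⁴ M, or 5 × 10⁻⁵ M for one compound. ¹⁴C incorporation into cholesterol and into petroleum-ether-soluble nonsaponifiable neutral lipids gave % inhibition; mean of four determinations.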

Rattus norvegicus [7] = species: Rattus norvegicus; experiment: Compound was tested in vitro for inhibition of Cholesterol biosynthesis in rat liver slices, % inhibition of [14C]-acetate incorporation in cholesterol at 2 e10-4 concentration; format: functional; summary of the method: as §2
Rattus norvegicus [8] = experiment: Percent change in total cholesterol concentration in serum from hypercholesterolemic rats at dose 25 mg/kg (po); format: functional; summary of the method: as §1
Rattus norvegicus [9] = experiment: Percent change in high density lipoproteins cholesterol concentration in serum from hypercholesterolemic rats at dose 25 mg/kg (po); format: functional; summary of the method: as §1
Rattus norvegicus [10] = experiment: Percent change in total cholesterol concentration in serum from hypercholesterolemic rats at dose 45 mg/kg (po); format: functional
Rattus norvegicus [11] = experiment: Percent change in high density lipoproteins cholesterol concentration in serum from hypercholesterolemic rats at dose 45 mg/kg (po); format: functional; summary of the method: as §1
Rattus norvegicus [12] = experiment: Percent increase in liver weight in rats when a 50 mg/Kg dose was administered; format: functional
Rattus norvegicus [13] = experiment: Compound was tested for Enzyme induction effect in male rats treated for 5 days at dose 50 mg/kg aminopyrine N-demethylase activity (per g) of liver; format: functional
Summary of the method: (§3)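 Male OFA-ICO SD rats were dosed orally for 5 days, with test compounds at 50 mg/kg/day and sodium phenobarbital at 75 mg/kg/day. Liver was homogenized in 1.15% KCl-0.01 M phosphate, pH 7.5. Microsomes were spun from the 9000g supernatant at 105000g and assayed for protein, cytochrome P-450, aniline p-hydroxylation (µmol p-aminophenol/20 min) and aminopyrine N-demethylation (µmol HCHO/5 min). Liver/body weight was also recorded. Mean ± SEM of four rats; Dunnett's test.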

Rattus norvegicus [14] = experiment: Compound was tested for Enzyme induction effect in male rats treated for 5 days at dose 50 mg/kg aniline p-hydroxylase activity(per g) of liver; format: functional; summary of the method: as §3
Rattus norvegicus [15] = experiment: Compound was tested for Enzyme induction effect in male rats treated for 5 days at dose 50 mg/kg concentration of cytochrome […]( mmol/mg) of protein; format: functional; summary of the method: as §3
Rattus norvegicus [16] = experiment: Compound was tested for Hepatic peroxisomal proliferation effect in male rats treated for 7 days at dose 50 mg/kg carnitine acetyl transferase activity(per mg) of protein; format: functional
Summary of the method: (§4)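 Male OFA-ICO SD rats received oral doses of 50 mg/kg/day for 1 week. Liver was homogenized in 0.25 M sucrose-0.01 M phosphate-0.1% ethanol, pH 7, then diluted in incubation buffer with 0.1% Triton X-100 and centrifuged. Supernatants were assayed for catalase (K, sec⁻¹), carnitine acetyltransferase (nmol CoASH/min) and cyanide-insensitive palmitoyl-CoA oxidation (nmol NAD⁺ reduced/min). Mean ± SEM of three rats; Dunnett's test.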

Rattus norvegicus [17] = experiment: Compound was tested for Hepatic peroxisomal proliferation effect in male rats treated for 7 days at dose 50 mg/kg catalase activity (per mg) of protein; format: functional; summary of the method: as §4
Rattus norvegicus [18] = experiment: Compound was tested for Hepatic peroxisomal proliferation effect in male rats treated for 7 days at dose 50 mg/kg palmitoyl-CoA oxidation activity(per mg) of protein; format: functional; summary of the method: as §4
Rattus norvegicus [19] = experiment: Compound was tested for Enzyme induction effect in male rats treated for 5 days at dose 50 mg/kg concentration of microsomal proteins (mg/g) of liver; format: functional, organism-based; design: dose 50 mg/kg; summary of the method: as §3
Rattus norvegicus [20] = experiment: Compound was tested for Hepatic peroxisomal proliferation effect in male rats treated for 7 days at dose 50 mg/kg concentration of hepatic proteins(mg/g) in liver; format: functional, organism-based; design: dose 50 mg/kg
[21] = Compound was tested for Enzyme induction effect in male rats treated for 5 days at dose 50 mg/kg; ratio of % liver weight to % body weight; format: functional; summary of the method: as §3
[22] = Compound was tested for Hepatic peroxisomal proliferation effect in male rats treated for 7 days at dose 50 mg/kg ratio of % liver weight to % body weight; format: functional
[23] = Percent change in high density lipoprotein cholesterol
Rattus norvegicus [24] = experiment: Percent change in triglyceride concentration in serum from normocholesterolemic rats at dose 50 mg/kg (po)
Rattus norvegicus [25] = experiment: Percent change in low density lipoproteins cholesterol concentration in serum from normocholesterolemic rats at dose 50 mg/kg (po)
Rattus norvegicus [26] = experiment: Percent change in total cholesterol concentration in serum from hypercholesterolemic rats at dose 35 mg/kg (po); format: functional
Rattus norvegicus [27] = experiment: Percent change in high density lipoproteins cholesterol concentration in serum from hypercholesterolemic rats at dose 35 mg/kg (po); format: functional; summary of the method: as §1

Clc1ccc2c(c1)C=C(n1ccnc1)CO2
Change (Rattus norvegicus [1]): 2% | Change (Rattus norvegicus [2]): -10% | Change (Rattus norvegicus [3]): 25%

CN(C)c1ccc2c(c1)C(=O)C(n1ccnc1)CC2 (stereo unspecified)
Change (Rattus norvegicus [1]): 11% | Change (Rattus norvegicus [4]): -37% | Change (Rattus norvegicus [5]): 69% | Inhibition (Rattus norvegicus [6]): 0% | Inhibition (Rattus norvegicus [7]): 55%

COc1ccc2c(c1)OCC(n1ccnc1)C2=O (stereo unspecified)
Change (Rattus norvegicus [1]): 3% | Change (Rattus norvegicus [2]): 11% | Change (Rattus norvegicus [3]): -1%

Cc1ccc2c(c1)C(=O)C(n1ccnc1)CO2 (stereo unspecified)
Change (Rattus norvegicus [2]): 7% | Change (Rattus norvegicus [3]): 32%

O=C1c2ccccc2CCC1n1cccn1 (stereo unspecified)
Change (Rattus norvegicus [1]): 9% | Change (Rattus norvegicus [2]): 52% | Change (Rattus norvegicus [3]): -3%

COc1ccc2c(c1)C(=O)C(n1ccnc1)CC2 (stereo unspecified)
Change (Rattus norvegicus [1]): 10% | Change (Rattus norvegicus [2]): -40% | Change (Rattus norvegicus [3]): 52%

CCCc1cc2c(cc1O)OC(C)C(n1ccnc1)C2=O (stereo unspecified)
Change (Rattus norvegicus [1]): 8% | Change (Rattus norvegicus [8]): -15% | Change (Rattus norvegicus [9]): 28%

CC1Oc2cc(O)c(C(C)(C)C)cc2C(=O)C1n1ccnc1 (stereo unspecified)
Change (Rattus norvegicus [1]): 9% | Change (Rattus norvegicus [2]): -7% | Change (Rattus norvegicus [3]): 32%

OC1c2cc(Cl)ccc2OCC1n1ccnc1 (trans isomer)
Change (Rattus norvegicus [1]): 20% | Change (Rattus norvegicus [2]; 50 mg/kg): -14% | Change (Rattus norvegicus [3]; 50 mg/kg): 83%

O=C1c2cc(O)cc(Br)c2OCC1n1ccnc1 (stereo unspecified)
Change (Rattus norvegicus [1]): -1% | Change (Rattus norvegicus [2]): 2% | Change (Rattus norvegicus [3]): 1%

O=C(O)c1ccc2c(c1)C(=O)C(n1ccnc1)CC2 (stereo unspecified)
Change (Rattus norvegicus [1]): -3% | Change (Rattus norvegicus [10]): -5% | Change (Rattus norvegicus [11]): -9%

COc1ccc2c(c1)C(O)C(n1ccnc1)CC2 (stereo unspecified)
Change (Rattus norvegicus [1]): 21% | Change (Rattus norvegicus [2]): -24% | Change (Rattus norvegicus [3]): 88%

O=C1c2cc(Cl)ccc2OCC1n1ccnc1 (stereo unspecified)
Change (Rattus norvegicus [12]): 34% | Change (Rattus norvegicus [1]): 28% | Activity (Rattus norvegicus [13]): 2.98 | Activity (Rattus norvegicus [14]): 0.93 | Activity (Rattus norvegicus [15]): 2.46 | Activity (Rattus norvegicus [16]): 2.9 | Activity (Rattus norvegicus [17]): 42.1 | Activity (Rattus norvegicus [18]): 4.1 | Concentration (Rattus norvegicus [19]): 42.5 | Concentration (Rattus norvegicus [20]): 216 | Inhibition (Rattus norvegicus [6]): 0% | Inhibition (Rattus norvegicus [7]): 0% | Ratio [21]: 4.4% | Ratio [22]: 4.36% | Percent change in HDL cholesterol [23]: 153 | Change (Rattus norvegicus [24]): -46% | Change (Rattus norvegicus [25]): -53%

O=C1c2cc(Br)cc(Br)c2OCC1n1ccnc1 (stereo unspecified)
Change (Rattus norvegicus [1]): 29% | Change (Rattus norvegicus [2]): -68% | Change (Rattus norvegicus [3]): 171%

O=C1c2ccsc2CCC1n1ccnc1 (stereo unspecified)
Change (Rattus norvegicus [2]): 17% | Change (Rattus norvegicus [3]): 2%

O=C1c2ccccc2CCC1n1ccnc1 (stereo unspecified)
Change (Rattus norvegicus [1]): 13% | Change (Rattus norvegicus [2]): -34% | Change (Rattus norvegicus [3]): 94%

Nc1ccc2c(c1)C(=O)C(n1ccnc1)CC2 (stereo unspecified)
Change (Rattus norvegicus [1]): 3% | Change (Rattus norvegicus [26]): -24% | Change (Rattus norvegicus [27]): 31% | Inhibition (Rattus norvegicus [6]): 0% | Inhibition (Rattus norvegicus [7]): 74%

O=C1c2ccccc2OCC1n1ccnc1 (stereo unspecified)
Change (Rattus norvegicus [1]): 16% | Change (Rattus norvegicus [2]): 34% | Change (Rattus norvegicus [3]): 4%

CC1Oc2ccccc2C(=O)C1n1ccnc1 (stereo unspecified)
Change (Rattus norvegicus [1]): 15% | Change (Rattus norvegicus [2]): -67% | Change (Rattus norvegicus [3]): 115%

CCCCCCCCOC1c2cc(Cl)ccc2OCC1n1ccnc1 (stereo unspecified)
Change (Rattus norvegicus [2]): 42% | Change (Rattus norvegicus [3]): 18%

COc1ccc2c(c1)OC(C)C(n1ccnc1)C2=O (stereo unspecified)
Change (Rattus norvegicus [1]): 2% | Change (Rattus norvegicus [2]): 11% | Change (Rattus norvegicus [3]): 5%

O=C1c2cc(Cl)ccc2OCC1n1cccn1 (stereo unspecified)
Change (Rattus norvegicus [1]): 6% | Change (Rattus norvegicus [2]): 35% | Change (Rattus norvegicus [3]): 13%

From ChEMBL document CHEMBL1123418, “N-imidazolylchroman-4-ones, N-imidazolyl-1-tetralones, and their alcohols as hypolipemic agents raising high-density lipoproteins” (1986)
